Source: PubChem (Broad Institute)
CAL PDZ FP-1: human CAL PDZ-peptide interaction inhibition; Q9HD26; purified CAL PDZ, TMR-peptide fluorescence polarization, 1 h; inhibition, % at 20 µM; hit rate 0.02% among 330,000;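 active = highest replicate inhibition of at least 40%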;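 also: plate controls were DMSO neutral control wells for no effect and unlabeled competitor peptide control wells for full effect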
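Assay system – tagged CAL PDZ protein CerCALP, purified · Timing – 1 h at RT · Compound – single point, 20 µM · Measured by – fluorescence polarization from S- and P-plane intensities, G-factor corrected · Evaluation – inhibition from polarization loss · Probe or stimulus – TMR reporter peptide T*-PRC34 · Buffer or medium – pH 7.4 phosphate-saline buffer, reducing agent, detergent, IgG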
AI-2 QS modul: modulators of Vibrio harveyi AI-2 quorum sensing system | activity change, % at 7.5 µM | Vibrio harveyi JMH597 AI-2 luminescence/OD600 ratio, 9 h; hits give low values; strain lacks LuxN and CqsS sensors; 0 = neutral-control median | hit rate 0.4% among 300,000; in the data active = activity change below about -75%, passing the limit was not always enough; inconclusive = no clear call, values can overlap the other calls;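 also: luminescence divided by OD600 gain over 9 h not by final OD600 alone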
ARNT-TACC3 inh: ARNT/TACC3 interaction disruption. hit rate 0.66% among 390,000. Q9Y6A5. AlphaScreen His-ARNT PAS-B/GST-TACC3 binding, luminescence; TACC3 fragment carries E629A point mutation. inhibition, % at 9.99 µM;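 active = mean inhibition of replicates at least 50% and at least half of replicates each reaching 50%; inconclusive = half or more replicates reach 50% but mean below 50%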;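 also: 0% = complete ARNT plus TACC3 wells and 100% = ARNT alone without TACC3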
CAL PDZ FP-2: CAL PDZ (human) peptide binding inhibition. inhibition, % at 24.9 µM. hit rate 0.92% among 300,000. AID 602252. purified CAL PDZ, TMR-peptide fluorescence polarization, 1 h. Q9HD26;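 active = mean inhibition of at least 30% with at least half of replicates also reaching 30%; inconclusive = no clear call, values can overlap the other calls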;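 also: 0% = DMSO neutral control and 100% = excess unlabeled competitor peptide PRC23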
Rce1 inhib: yeast Ras-converting enzyme inhibition | Q03530 | yeast membranes, quenched prenylated peptide cleavage fluorescence | calls only | hit rate 0.27% among 290,000;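 active = fall in fluorescence gain of 50% or more versus controls, with final raw signal at or below 3038400; inconclusive = same 50% fall but final raw signal above 3038400; inactive = fall in fluorescence gain under 50%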;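 also: plate controls were neutral control wells for no effect and wells lacking membranes for full effect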
Target sequence (Q03530 whole entry, looked up): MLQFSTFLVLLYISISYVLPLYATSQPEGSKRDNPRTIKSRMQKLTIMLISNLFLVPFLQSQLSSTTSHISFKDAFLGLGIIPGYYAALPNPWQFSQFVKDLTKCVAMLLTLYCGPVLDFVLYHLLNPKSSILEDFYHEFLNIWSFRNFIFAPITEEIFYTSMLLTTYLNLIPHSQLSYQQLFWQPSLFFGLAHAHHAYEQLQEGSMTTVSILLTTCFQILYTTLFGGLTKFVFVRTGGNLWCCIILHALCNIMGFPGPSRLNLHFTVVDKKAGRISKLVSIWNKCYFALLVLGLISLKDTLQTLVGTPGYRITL
* = called active by the depositor; i = inactive; u = inconclusive; x = not tested or not shown; + = active, no number. A selection: hits, their analogues and other compounds. The true share with any hit is near 1.7%.

SMILES	CAL PDZ FP-1	AI-2 QS modul	ARNT-TACC3 inh	CAL PDZ FP-2	Rce1 inhib
Cc1ccc(NC(=O)OCc2cccs2)cc1	x	-90.0*	x	x	i
COc1ccc(NC(=O)N(C)C[C@@H]2Oc3c(NC(=O)Nc4ccc(F)cc4)cccc3C(=O)N([C@H](C)CO)C[C@@H]2C)cc1	x	x	3.6	x	x
Cc1cc2cc(C(=O)N3CCc4c([nH]c5ccccc45)C3c3ccccn3)ccc2o1 (centres undefined)	-2.6	-2.6	3.8	-3.9	+
COc1ccccc1C(CNC(=O)c1ccc(NS(=O)(=O)c2ccc(F)c(C)c2)cc1)N1CCCC1 (centres undefined)	-2.8	-0.6	-21.0	0.8	i
O=C1C=C(Nc2ccccc2C(=O)O)c2ccccc2C1=O	2.3	68.5	36.4	76.4*	i
CC1(C)C(=O)Nc2ccccc2N1C(=O)COC(=O)C12CC3CC(CC(O)(C3)C1)C2	-1.6	9.1	3.2	-3.4	i
C/C(=N\NC(=O)CC#N)c1cc2ccccc2oc1=O	-0.2	17.9	20.6*	0.2	i
COc1ccc(NC(=O)CCNS(=O)(=O)c2ccc3c(c2)CC(C)N3C(=O)C2CC2)cc1 (centres undefined)	-0.2	8.2	-1.2	33.8*	i
CCNC(=O)Nc1ccc2c(c1)C(=O)N(C)[C@H]1CC[C@@H](CC(=O)N[C@H](C)c3ccccc3)O[C@H]1CO2	x	x	+	x	x
Cc1ccc(S(=O)(=O)NCC2CCC(C(=O)NCCCN3CCOCC3)CC2)cc1 (centres undefined)	-4.4	7.8	-8.3	38.9*	i
CCOC(=O)COc1coc(CN2CCN(c3ccc(F)cc3)CC2)cc1=O	-0.8	17.2	-1.6	40.9*	i
N#CCCN(Cc1ccccc1)C(=O)c1cccs1	0.7	37.4	-1.2	+	i
O=C(Nc1cccc(S(=O)(=O)N2CCOCC2)c1)c1cccc(S(=O)(=O)N2CCCCC2)c1	-4.5	x	4.6	-2.4	x
O=C(C[C@@H]1CC[C@H](NC(=O)c2cccc(F)c2)[C@H](CO)O1)NCc1ccccc1	x	x	3.2	x	x
O=c1[nH]c2ccccc2c(O)c1SCCO	-3.1	8.6	x	0.1	i
COc1ccc(OC)c(NC(=O)C(C)N2c3cccc4cccc(c34)S2(=O)=O)c1 (centres undefined)	0.3	-15.1	4.3	72.6*	i
COc1ccc2ccccc2c1/C=N/N1C(=O)CSC1=S	-1.2	18.1	-15.0	-3.7	i
O=S(=O)(c1ccc(F)cc1)c1nc(-c2ccccc2F)oc1N1CCCCC1	-1.8	1.8	14.2	-2.4	i
CC1=NN(c2nc3ccccc3[nH]2)C(=O)/C1=C/N(C)C	-1.1	16.8	68.1*	-1.1	i
C[C@H]1CN([C@@H](C)CO)S(=O)(=O)c2ccc(C#CCN(C)C)cc2O[C@H]1CN(C)Cc1ccccc1F	x	x	0.7	x	x
CCCCOc1ccccc1N	-1.7	12.3	-0.6	-3.3	i
CCC(=O)Nc1cccc(NC(=S)NC(=O)c2cccs2)c1	-1.4	21.2	-4.4	0.6	+
C/C(=N/NC(=O)Cc1cc(=O)[nH][nH]1)c1ccc([N+](=O)[O-])cc1	-1.6	40.6	-3.9	35.7*	i
COc1ccc(C2CC(c3cccs3)=NN2c2ccc(C=O)cc2)cc1 (centres undefined)	x	28.9	x	x	+
CC1=CC(c2ccc(Cl)cc2)n2nc(NC(=O)CCCC(=O)O)nc2N1 (centres undefined)	-2.9	9.9	x	-2.1	i
SMILES	CAL PDZ FP-1	AI-2 QS modul	ARNT-TACC3 inh	CAL PDZ FP-2	Rce1 inhib
COc1cc(C(=O)n2cnc3ccccc32)c([N+](=O)[O-])cc1OC	-0.1	-3.4	-4.2	-0.7	i
CN(C(=O)c1ccnn1C)C1CCCN(Cc2ccccc2F)C1 (centres undefined)	-0.5	23.6	1.2	44.8*	i
Cc1ccc(C)c(-n2c(SCC(=O)N3CCCC3)nnc2-c2ccccn2)c1	0.1	13.8	46.0*	x	i
CCCN1CNC(=S)N(c2ccccc2OC)C1	-1.1	14.3	0.3	0.3	i
COc1ccc(C(C(=O)NC2CCCC2)N(CCO)C(=O)Cn2nnc(-c3ccc(C)o3)n2)cc1 (centres undefined)	-1.2	24.5	-2.1	-5.6	i
COc1ccccc1NC(=O)/C(=C\c1cccnc1)NC(=O)c1ccc(C)cc1	-1.2	15.8	x	42.0*	+
C[C@@H]1CN([C@@H](C)CO)C(=O)c2cc(NS(=O)(=O)c3ccccc3)ccc2O[C@H]1CN(C)C(=O)Nc1ccccc1	x	x	-5.6	x	x
CN(c1ccc(OCC(=O)OCC(=O)Nc2ccc([N+](=O)[O-])cc2)cc1)S(=O)(=O)c1cccs1	-0.4	x	-4.1	94.6*	x
COc1cccc(-c2nn(-c3ccc(C)cc3)cc2C(=O)N(C)CC(=O)Nc2cccc(F)c2)c1	0.0	x	-12.5	47.3*	x
Cc1sc2ncnc(N)c2c1C	-0.9	11.8	-5.9	2.0	i
O=C(O)CC(CC(=O)Nc1ccc(Oc2ccccc2)cc1)c1ccccc1 (centres undefined)	-0.9	96.8	-6.6	-1.5	i
O=C(CCC(=O)Nc1nnc(C2CCCCC2)s1)NCc1ccc(F)cc1	-0.9	-3.6	0.3	0.9	i
CCc1ccc(-c2nc(CS(=O)CC(=O)NCc3ccccc3)c(C)o2)cc1 (centres undefined)	-1.1	47.0	-0.1	70.6*	i
Cc1[nH][nH]c(=O)c1C(c1ccc(-c2ccc(Cl)c(Cl)c2)o1)c1c(C)[nH][nH]c1=O	-1.3	34.2	61.3*	-3.7	i
O=C(NCc1cccnc1)C(C(=O)c1ccc(F)cc1)n1ccccc1=O (centres undefined)	-0.2	21.3	-10.7	x	i
COC(=O)c1sc(-c2ccc(Cl)cc2)cc1NC(=O)COCC(=O)O	-3.6	-4.2	1.3	47.9*	i
Cc1ccc(OCC(=O)O/N=C(\N)c2ccccn2)cc1	-0.5	-3.7	-0.5	x	i
O=[N+]([O-])c1cccc(S(=O)(=O)Nc2ccc3cn[nH]c3c2)c1	-0.2	x	-0.7	+	x
COc1cc(/C=N/NC(=O)CC#N)cc(Br)c1O	0.2	14.6	58.3*	-0.3	i
C[C@H](CO)N1C[C@H](C)[C@@H](CN(C)C(=O)c2ccc3c(c2)OCO3)Oc2cc(/C=C/c3ccccc3)ccc2S1(=O)=O	x	x	-0.7	x	x
Cc1onc(-c2ccccc2)c1C(=O)Nc1ccon1	0.3	21.2	-2.2	1.1	i
CC(C)CC(C(=O)Oc1ccc2c3c(c(=O)oc2c1)CCC3)N1C(=O)c2ccccc2C1=O (centres undefined)	x	9.1	47.2*	-1.1	i
Cc1ccc(S(=O)(=O)c2cn(C)c3cc(N4CCOCC4)c(F)cc3c2=O)cc1	-1.6	27.4	-2.8	-1.2	+
O=C(Cn1c2c(c(=O)n3ncnc13)CCC2)N/N=C/c1ccc(Cl)cc1	-1.0	30.0	3.3	12.8	i
COC(=O)C1C(O)CCC2CN3CCc4c([nH]c5ccccc45)C3CC21 (centres undefined)	1.3	-0.9	18.0	-1.0	i
SMILES	CAL PDZ FP-1	AI-2 QS modul	ARNT-TACC3 inh	CAL PDZ FP-2	Rce1 inhib
Cc1cc(C)cc(NC(=O)C(Sc2ncnc3ccccc23)c2ccccc2)c1 (centres undefined)	-1.3	16.3	-2.6	2.1	i
O=C(C1CCCO1)N1CCN(S(=O)(=O)c2cc(F)ccc2F)CC1 (centres undefined)	-2.9	10.5	-2.0	0.7	i
CCN(C[C@H]1[C@H](c2ccccc2)[C@@H](CO)N1CC1CC1)C(=O)c1cccc(F)c1	x	x	-1.0	x	x
Cc1ccccc1OCC(=O)Nc1ccc(S(=O)(=O)N2CCCC2)cc1	-2.3	-78.8*	2.3	-2.0	i
CCN(CC(=O)Nc1c(F)cccc1F)C(=O)CSCC(=O)Nc1cccc(C)c1	0.0	48.5	6.8	77.8*	i
COc1ccc(-c2nc(-c3ccccn3)ncc2S(C)(=O)=O)cc1	-2.5	29.2	13.5	-15.5	x
Cc1cc(Cl)c(C)c(S(=O)(=O)Oc2ccccc2NC(=O)CCC(=O)O)c1Cl	0.1	x	28.2*	0.5	x
